Measurements from ChEMBL document CHEMBL2417536, “New pyridazine-fluorine derivatives: synthesis, chemistry and biological activity. Part II” (2013).
In brackets after ≈: the same amount, converted by molar mass.

Tests used:
Kocuria rhizophila [1] = experiment: Antibacterial activity against Sarcina luteus ATCC 9341 assessed as growth inhibition after 24 hrs by broth microdilution assay; format: functional; details: DC2201, 24 h
Summary of the method: (§1)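 Broth microdilution in Mueller Hinton broth. Inoculum adjusted to 0.5 McFarland. Compounds dissolved in 50% DMSO at 250 mg/mL (stock), then two-fold serial dilutions over 250 to 0.12 mg/mL. Further broth plus 5 µL inoculum added per well. Incubated 24 h at 37 °C, screened twice per organism. MIC is the lowest concentration with no visible growth; chloramphenicol MIC expressed in µg/mL.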

Escherichia coli [2] = experiment: Antibacterial activity against Escherichia coli ATCC 25922 assessed as growth inhibition at 4 mg/disc after 24 hrs by disc diffusion assay; format: functional
Summary of the method: (§2)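 Disc diffusion. Suspension at 0.5 McFarland mixed 1/10 into Mueller Hinton agar. 5 mm sterile filter-paper discs, set in stainless steel cylinders, moistened with compound in chloroform at 4 mg/disc. Plates incubated 24 h at 30 °C; inhibition zone diameter (mm, mean) measured.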

Pseudomonas aeruginosa [3] = experiment: Antibacterial activity against Pseudomonas aeruginosa ATCC 27853 assessed as growth inhibition at 4 mg/disc after 24 hrs by disc diffusion assay; format: functional; summary of the method: as §2
Candida albicans = experiment: Antifungal activity against Candida albicans ATCC 10231 assessed as growth inhibition at 4 mg/disc after 48 hrs by disc diffusion assay; format: functional
Summary of the method: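 Candida albicans suspension at 0.5 McFarland mixed 1/10 into Sabouraud agar. 5 mm filter-paper discs in steel cylinders, loaded with compound in chloroform at 4 mg/disc; nystatin control at 100 µg/disc. Incubated 48 h at 28 °C; inhibition zone diameter (mm) measured.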

Staphylococcus aureus [4] = experiment: Antibacterial activity against Staphylococcus aureus ATCC 25923 assessed as growth inhibition at 4 mg/disc after 24 hrs by disc diffusion assay; format: functional; summary of the method: as §2
Staphylococcus aureus [5] = experiment: Antibacterial activity against Staphylococcus aureus ATCC 25923 assessed as growth inhibition after 24 hrs by broth microdilution assay; format: functional; details: ATCC 25923, 24 h; summary of the method: as §1
Bacillus subtilis [6] = experiment: Antibacterial activity against Bacillus subtilis assessed as growth inhibition at 4 mg/disc after 24 hrs by disc diffusion assay; format: functional; summary of the method: as §2
Bacillus subtilis [7] = experiment: Antibacterial activity against Bacillus subtilis assessed as growth inhibition after 24 hrs by broth microdilution assay; format: functional; summary of the method: as §1
Kocuria rhizophila [8] = experiment: Antibacterial activity against Sarcina luteus ATCC 9341 assessed as growth inhibition at 4 mg/disc after 24 hrs by disc diffusion assay; format: functional, DC2201; summary of the method: as §2
Escherichia coli [9] = experiment: Antibacterial activity against Escherichia coli ATCC 25922 assessed as growth inhibition at 30 ug/disc after 24 hrs by disc diffusion assay; format: functional; details: ATCC 25922, 24 h, read-out: DIZ
Summary of the method: (§3)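 Chloramphenicol control discs at 30 µg/disc on Mueller Hinton agar seeded 1/10 with 0.5 McFarland suspension. Incubated 24 h at 30 °C; inhibition zone diameter (mm) read.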

Kocuria rhizophila [10] = experiment: Antibacterial activity against Sarcina luteus ATCC 9341 assessed as growth inhibition at 30 ug/disc after 24 hrs by disc diffusion assay; format: functional; details: DC2201, 24 h, read-out: DIZ; summary of the method: as §3
Staphylococcus aureus [11] = experiment: Antibacterial activity against Staphylococcus aureus ATCC 25923 assessed as growth inhibition at 30 ug/disc after 24 hrs by disc diffusion assay; format: functional; details: ATCC 25923, 24 h, read-out: DIZ
Summary of the method: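 Disc diffusion. A 0.5 McFarland bacterial suspension was mixed 1/10 with Mueller Hinton agar. Sterile 5 mm filter paper discs, set in sterile steel cylinders, were loaded at 30 µg/disc (the reference antibiotic dose; test compounds were 4 mg/disc in chloroform). Plates were incubated 24 h at 30 °C, and the inhibition zone diameter (mm, mean) was measured.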

Bacillus subtilis [12] = experiment: Antibacterial activity against Bacillus subtilis assessed as growth inhibition at 30 ug/disc after 24 hrs by disc diffusion assay; format: functional; details: read-out: DIZ; summary of the method: as §3
Pseudomonas aeruginosa [13] = experiment: Antibacterial activity against Pseudomonas aeruginosa ATCC 27853 assessed as growth inhibition at 30 ug/disc after 24 hrs by disc diffusion assay; format: functional; details: ATCC 27853, 24 h, read-out: DIZ; summary of the method: as §3

MIC (Kocuria rhizophila [1]) | MIC (Staphylococcus aureus [5]) | MIC (Bacillus subtilis [7]) | Structure (SMILES) | diameter of the inhibition zone (DIZ) (Escherichia coli [2]) | diameter of the inhibition zone (DIZ) (Pseudomonas aeruginosa [3]) | diameter of the inhibition zone (DIZ) (Candida albicans) | diameter of the inhibition zone (DIZ) (Staphylococcus aureus [4]) | diameter of the inhibition zone (DIZ) (Bacillus subtilis [6]) | diameter of the inhibition zone (DIZ) (Kocuria rhizophila [8]) | zone of inhibition at 30 µg/disc (Escherichia coli [9]) | zone of inhibition at 30 µg/disc (Kocuria rhizophila [10]) | zone of inhibition at 30 µg/disc (Staphylococcus aureus [11]) | zone of inhibition at 30 µg/disc (Bacillus subtilis [12]) | zone of inhibition at 30 µg/disc (Pseudomonas aeruginosa [13])
90 µg/mL (≈ 237 µM) | 4200 µg/mL (≈ 11000 µM) | 200 µg/mL (≈ 526 µM) | CCOC(=O)[C@H]1[C@H](C(F)(F)F)[C@@H]2C=CC=NN2[C@H]1C(=O)c1ccc(C)cc1 | 27 mm | 21 mm | 31 mm | 29 mm | 38 mm | 61 mm |  |  |  |  | 
110 µg/mL (≈ 300 µM) | 3800 µg/mL (≈ 10400 µM) | 180 µg/mL (≈ 491 µM) | Cc1ccc(C(=O)[C@H]2C[C@H](C(=O)OCC(F)(F)F)[C@@H]3C=CC=NN23)cc1 | 28 mm | 20 mm | 30 mm | 30 mm | 39 mm | 59 mm |  |  |  |  | 
100 µg/mL (≈ 266 µM) | 160 µg/mL (≈ 425 µM) | 220 µg/mL (≈ 585 µM) | CCOC(=O)c1c(C(F)(F)F)c2cccnn2c1C(=O)c1ccc(C)cc1 | 40 mm | 19 mm | 32 mm | 49 mm | 36 mm | 60 mm |  |  |  |  | 
 |  |  | CCOC(=O)c1c(C(F)(F)F)c2cccnn2c1C(=O)c1ccc(F)cc1 | 34 mm | 16 mm | 29 mm | 30 mm | 31 mm | 41 mm |  |  |  |  | 
 |  |  | O=C(OCC(F)(F)F)[C@H]1C[C@H](C(=O)c2ccc(F)cc2)N2N=CC=C[C@@H]12 | 26 mm | 19 mm | 27 mm | 28 mm | 31 mm | 55 mm |  |  |  |  | 
 |  |  | CCOC(=O)[C@H]1[C@H](C(F)(F)F)[C@@H]2C=CC=NN2[C@H]1C(=O)c1ccc(F)cc1 | 31 mm | 21 mm | 29 mm | 28 mm | 38 mm | 58 mm |  |  |  |  | 
 |  |  | CCOC(=O)c1c(C(F)(F)F)c2cccnn2c1C(=O)c1ccc(Cl)cc1 | 42 mm | 18 mm | 26 mm | 29 mm | 38 mm | 44 mm |  |  |  |  | 
 |  |  | O=C(OCC(F)(F)F)[C@H]1C[C@H](C(=O)c2ccc(Cl)cc2)N2N=CC=C[C@@H]12 | 35 mm | 20 mm | 37 mm | 30 mm | 33 mm | 58 mm |  |  |  |  | 

Structure (SMILES) | MIC (Kocuria rhizophila [1]) | MIC (Staphylococcus aureus [5]) | MIC (Bacillus subtilis [7]) | diameter of the inhibition zone (DIZ) (Escherichia coli [2]) | diameter of the inhibition zone (DIZ) (Pseudomonas aeruginosa [3]) | diameter of the inhibition zone (DIZ) (Candida albicans) | diameter of the inhibition zone (DIZ) (Staphylococcus aureus [4]) | diameter of the inhibition zone (DIZ) (Bacillus subtilis [6]) | diameter of the inhibition zone (DIZ) (Kocuria rhizophila [8]) | zone of inhibition at 30 µg/disc (Escherichia coli [9]) | zone of inhibition at 30 µg/disc (Kocuria rhizophila [10]) | zone of inhibition at 30 µg/disc (Staphylococcus aureus [11]) | zone of inhibition at 30 µg/disc (Bacillus subtilis [12]) | zone of inhibition at 30 µg/disc (Pseudomonas aeruginosa [13])
O=C(N[C@H](CO)[C@H](O)c1ccc([N+](=O)[O-])cc1)C(Cl)Cl [CHLORAMPHENICOL] | 0.25 µg/mL (≈ 0.774 µM) | 0.25 µg/mL (≈ 0.774 µM) | 0.25 µg/mL (≈ 0.774 µM) |  |  |  |  |  |  | 29 mm | 30 mm | 25 mm | 25 mm | 19 mm
